Source: publication PMC6387599 (Drug Design, Development and Therapy, 2019)

Columns and labels:
[1] = test system: IL-6 production in LPS-induced A549 cells; experiment: Inhibition of IL-6 production; assay type: cell-based; settings: Homo sapiens, A549, 24 h, read-out: inhibitory rate on IL-6
How it was run: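 A549 cells preincubated 1 h with test compound (10^-11–10^-6 M), then stimulated with LPS-EB (5 µL of 10 µg/mL solution) for 24 h. IL-6 in supernatants measured by ELISA, read at 450 nm. Inhibitory rate of IL-6 production calculated; IC50 from dose–response curves; n=3, mean ± SD.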

xylene-induced ear edema = experiment: Xylene-induced ear edema test; assay type: in vivo; settings: mice, intraperitoneal, equivalent to 200 μg/kg Bud, 1 hour before xylene
How it was run: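 Male Kunming mice (20–25 g), n=10 per group, dosed intraperitoneally (0.1 mL/10 g body weight) with test compound at a dose equivalent to 200 µg/kg budesonide; vehicle 2% DMSO. After 1 h, 20 µL xylene applied to right ear, left ear untreated. Killed 1 h later; 6-mm ear discs weighed. Edema = right minus left ear weight. Analysed by one-way ANOVA with Fisher's LSD; mean ± SD.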

[2] = Equilibrium solubility in distilled water; assay type: physicochemical; settings: 25°C, 72 hours
How it was run: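 Supernatant sampled at 0, 12, 24, 36, 48, 60 and 72 h and passed through a 0.45-µm filter. Concentration measured by HPLC at 242 nm, 30°C, 1.0 mL/min. Mobile phase was methanol or acetonitrile with phosphate buffer (pH 8.0 or 7.4; 70:30 or 80:20 v/v), depending on compound.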

- equilibrium solubility [2]: 0.0022 g/100 g water
SMILES: CCCC1O[C@@H]2C[C@H]3[C@@H]4CCC5=CC(=O)C=C[C@]5(C)[C@H]4[C@@H](O)C[C@]3(C)[C@]2(C(=O)CO)O1 (stereo partly drawn) [Bud, budesonide]
- inhibition at 0.001 µM [1]: > 50%
- inhibition of ear edema (xylene-induced ear edema): 17.19%
